These results are taken from ChEMBL document CHEMBL2086296, “Synthesis of novel quinoline-2-one based chalcones of potential anti-tumor activity” (Eur J Med Chem, 2012).

Data set [1] deals with Mus musculus. As to the kind of experiment: Acute toxicity in athymic nude mouse assessed as weight loss up to 400 mg/kg, ip after 2 weeks. The note with it: in vivo, 336 h. Also noted: dose 400 mg/kg, route intraperitoneal. It is filed as organism-based. Summed up:
(§1)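 Single ip injection in athymic nude mice, one mouse per dose at 400, 200 and 100 mg/kg, dosed at 0.1 mL/10 g body weight, with feed and water ad libitum. Animals observed for 2 weeks and sacrificed on >20% body weight loss or other signs of significant toxicity. If all three were sacrificed, 50, 25 and 12.5 mg/kg were tested next.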

In data set [2] the test system is Mus musculus. As to the kind of experiment: Acute toxicity in athymic nude mouse assessed as mortality up to 400 mg/kg, ip after 2 weeks. Type of data set: organism-based. Further details: dose 400 mg/kg, route intraperitoneal. Particulars: in vivo, 336 h. In short, it runs like this: as §1
A further data set relates to NCI-H322M. As to the kind of experiment: Cytotoxicity against human NCI-H322M cells after 24 hrs by SRB assay. It is filed as functional. Summed up:
(§2)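 NCI 60-line screen. Cells in RPMI 1640 with 5% FBS and 2 mM L-glutamine, seeded at 5,000–40,000 cells/well by doubling time, then incubated 24 h at 37 °C, 5% CO2 before dosing. Time-zero plates fixed with TCA at drug addition. DMSO stocks diluted in medium with gentamicin to five concentrations, […]. Protein read by SRB staining. GI50, TGI and LC50 derived relative to control and time-zero.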
For orientation: The SRB assay estimates cell density from bound dye.

In data set [3] the test system is PC-3. As to the kind of experiment: (§3) Cytotoxicity against human PC3 cells after 24 hrs by SRB assay. It is filed as cell-based. The note with it: pc-3, 24 h. In short, it runs like this:
(§4)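 NCI 60-cell screen. Cells grown in RPMI 1640 with 5% FBS and 2 mM L-glutamine, seeded at 5,000–40,000 cells/well, preincubated 24 h at 37 °C in 5% CO2. Drug stock in DMSO, diluted in medium with gentamicin; five final concentrations, 100, 10, 1.0, 0.1 and […]. Time-zero plates were TCA-fixed. Protein read by SRB staining; GI50, TGI and LC50 taken relative to time-zero.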

Data set [4] has as its system A498. Put plainly: (§5) Cytotoxicity against human A498 cells after 24 hrs by SRB assay. Type of data set: cell-based. Particulars: a498, 24 h. Summed up:
as §4

Data set [5] has as its system K562. As to the kind of experiment: (§6) Cytotoxicity against human K562 cells after 24 hrs by SRB assay. Type of data set: functional. Particulars: K562, 24 h. Summed up: as §2
Data set [6] relates to K562. The description is as §6. Type of data set: cell-based. The note with it: k562, 24 h. Summed up: as §4
The test system of data set [7] is A498. Described as §5. It is filed as functional. The note with it: A498, 24 h. In short, it runs like this: as §2
Data set [8] deals with PC-3. Described as §3. Type of data set: functional. Particulars: PC-3, 24 h. In short, it runs like this: as §2

Bounds are passed on as bounds.

On to `O=C(/C=C/c1cc2ccccc2[nH]c1=O)/C=C/c1cc2ccccc2[nH]c1=O`, for which the Activity entry with Mus musculus [1] and with Mus musculus [2] was “Non-toxic” throughout.

One may read the GI50 as the concentration at which growth is held to half of that of the control. By TGI is commonly meant the concentration at which net growth stops. Read a high TGI as lower sensitivity of the cells. For `O=C(/C=C/c1cc2ccccc2[nH]c1=O)c1ccc(Cl)cc1`, in the data set on NCI-H322M, the GI50 was found to be 13.4 µM and net growth stopped (TGI) at 79 µM.

A word on the LC50: it is the concentration that kills 50% of the test population. For the compound `O=C(/C=C/c1cc2ccccc2[nH]c1=O)c1ccc(O)cc1`, the LC50 in the data set on PC-3 [3] was greater than 100 µM; in the data set on A498 [4], 47.8 µM; in the data set with K562 [6], greater than 100 µM. Moreover, the GI50 came to 3.98 µM in the data set with NCI-H322M, 3.89 µM in the data set on K562 [5], 8.44 µM with A498 [7] and 5.39 µM with PC-3 [8]. In addition, the concentration for total growth inhibition (TGI) is 16.8 µM in the data set on NCI-H322M, greater than 100 µM in the data set on K562 [5], 21.3 µM in the data set with A498 [7] and 55.3 µM in the data set with PC-3 [8].
